{"data": "Experimental data of several laboratories", "target": "Casein kinase I isoform gamma-2 (CSNK1G2, Homo sapiens, UniProt P78368)", "note": "Lines come from different studies, so protocols differ."}
{"SMILES": "CC(C)(C)c1cc(C=C(C#N)C#N)cc(Br)c1O", "read-out": "enzyme activity", "mode": "inhibitor", "tested at": "0.5 µM", "quantity": "remaining activity", "result": "100%"}
{"SMILES": "Cn1cc(-c2cc(F)cc(N3CCn4c(cc5c4CCCC5)C3=O)c2CO)cc(Nc2ccc(N3CCN(C4COC4)CC3)cn2)c1=O", "read-out": "enzyme activity", "mode": "inhibitor", "tested at": "0.1 µM", "quantity": "inhibition", "result": "7%"}
{"SMILES": "Cc1nn(C)cc1-c1nc2c(N3CCN(Cc4ccc(Cl)cc4)CC3)c(Cl)cnc2[nH]1", "read-out": "binding", "method": "competition with immobilised ligand", "tested at": "1 µM", "quantity": "remaining binding", "result": "96%"}
{"SMILES": "Cn1cc(-c2cccc(N3CCc4c(sc5c4CC(C)(C)C5)C3=O)c2CO)cc(Nc2ccncn2)c1=O", "read-out": "enzyme activity", "mode": "inhibitor", "tested at": "1 µM", "quantity": "inhibition", "result": "6%"}
{"SMILES": "Nc1ncc(-c2nc(N3CCOCC3)nc(N3CCOCC3)n2)c(C(F)F)n1", "read-out": "binding", "method": "competition with immobilised ligand", "tested at": "10 µM", "quantity": "remaining binding", "result": "85%"}
{"SMILES": "COc1cc(Nc2ncc(F)c(Nc3ccc4c(n3)NC(=O)C(C)(C)O4)n2)cc(OC)c1OC", "read-out": "binding", "method": "competition with immobilised ligand", "tested at": "10 µM", "quantity": "inhibition", "result": "0%"}
{"SMILES": "COc1ncccc1-c1cnn2ccc(N3CCN(C(=O)OC(C)C)CC3)nc12", "read-out": "binding", "method": "competition with immobilised ligand", "tested at": "1 µM", "quantity": "remaining binding", "result": "100%"}
{"SMILES": "O=c1[nH]c2ccccc2n1C1CCN(Cc2ccc(-c3[nH]c4cc5ncnc5cc4nc3-c3ccccc3)cc2)CC1", "read-out": "cell-free assay", "tested at": "0.5 µM", "quantity": "remaining signal", "result": "101%"}
{"SMILES": "Cn1cncc1[C@@](O)(COc1ccc(C#N)cc1-c1ccc(OC(F)(F)F)cc1)c1ccc(C#N)cc1", "read-out": "cell-free assay", "method": "competition with immobilised ligand", "tested at": "1 µM", "quantity": "remaining binding", "result": "64%"}
